Test results from ChEMBL document CHEMBL1148296, “Syntheses, calcium channel agonist-antagonist modulation activities, and nitric oxide release studies of nitrooxyalkyl 1,4-dihydro-2,6-dimethyl-3-nitro-4-(2,1,3-benzoxadiazol-4-yl)pyridine-5-carboxylate racemates, enantiomers, and diastereomers” (J Med Chem, 2004).

What was measured:
Cavia porcellus [1] = organism: Cavia porcellus; assay: In vitro nitric oxide release incubated in the presence of N-acetyl-cysteamine in phosphate buffer; format: functional
Method in brief: (§1)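 Compound (0.0075 mmol) stirred under argon at 37 °C for 1 h in 0.1 M phosphate buffer pH 7.40/acetonitrile 1:1; line 6 with N-acetylcysteamine 1 equiv per ONO2, line 5 without. After air exposure, Griess reagent 10 min, A540; nitrite quantified against 3–24 µM NaNO2 standards; % NO from one ONO2, control without compound, n = 3.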

Cavia porcellus [2] = organism: Cavia porcellus; assay: In vitro nitric oxide release incubated in the absence of N-acetyl-cysteamine in phosphate buffer; format: functional; method in brief: as §1

O=[N+]([O-])OCC(CO[N+](=O)[O-])O[N+](=O)[O-] [NITROGLYCERIN]
Release (Cavia porcellus [1]): 5.3%
Release (Cavia porcellus [2]): 0.18%
